# Laboratory results as given in ChEMBL document CHEMBL4513216, “Probing the Open Global Health Chemical Diversity Library for Multistage-Active Starting Points for Next-Generation Antimalarials” (ACS Infect Dis, 2020).
# Experiment: Toxicity liver stage against HepG2, at 10uM
# Format: cell-based
# Design: test concentration 10 uM, cell line HepG2-A16-CD81EGFP
# Conditions: human, HepG2-A16-CD81EGFP cells; read-out: INHIBITION
# In short: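 Uninfected HepG2-A16-CD81EGFP cells, 3 × 10^3 per well, 1536-well, plated on prespotted compound at 10 μM final, parasite-free screening media added to match infected plates; puromycin 10 μM positive, DMSO 0.5% negative; run in parallel with 48 h PbLuc assay at 37 °C, 5% CO2; viability by CellTiter-Glo luminescence, normalized to controls.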
row,SMILES,cytotoxicity at 10 µM [%]
1,O=C1c2c(O)cc(O)cc2O[C@@H](c2ccc(O)cc2)[C@@H]1O,-0.639
2,CCOC(=O)CCn1cnc2onc(-c3ccc(OC)cc3)c2c1=O,18.8
3,CNCc1cc(C)n(-c2ccccc2OC)c1C,-45
4,N#Cc1nc(COc2ccc3c(c2)OCO3)oc1NC1CCCCC1,-41.4
5,Cc1cnc2c(c1NCc1cccnc1)c(=O)n(C)c(=O)n2C,-2.02
6,O=C(NCC1CCN(c2ncccn2)CC1)c1cnccn1,2.84
7,Cc1nsc(C(=O)NCCc2ccc(S(N)(=O)=O)cc2)n1,7.11
8,O=C(Cc1cccs1)Nc1cnn(C2CCOCC2)c1,-0.779
9,CC(C)CN1C(=O)CO[C@@H]2CN(C(=O)NC(C)C)C[C@H]21,-5.27
10,Cc1c(C)n(Cc2ccncc2)c2nc3c(c(N)c12)CCCCC3,1.26
11,CCC(=O)c1ccc(Br)cc1NN1c2cc(Br)ccc2C(=O)C1(C)OC (stereo not given),78.6
12,Cc1ccccc1CN1CCCC1c1cccc(Nc2nccs2)n1 (stereo not given),13.3
13,Cc1cc(C2CCCCN2C(=O)c2ccsc2)nc2nccn12 (stereo not given),-11.8
14,Cc1nccn1-c1nccnc1C1CCN(Cc2ccc(F)cc2)CC1,-5.43
15,Cc1cc(-c2cnc(NCc3cccnc3)nc2C(C)C)on1,19.2
16,NCCn1nc(C2CCN(Cc3ccc(Cl)c(Cl)c3)C2)c2nccnc21 (stereo not given),27.7
17,COc1c(CNCCc2c[nH]c3cc(F)ccc23)c(C)nn1C,-7.53
18,CC(c1ccccc1F)N(CC(N)=O)C1CC1 (stereo not given),-46.3
19,CCc1ccc(C(=O)N2CCC(N(C)C(=O)OC(C)(C)C)C2)o1 (stereo not given),-48
20,CN1CCC(N(Cc2ccco2)S(=O)(=O)c2cc(Br)ccc2Br)CC1,-17.7
21,Cc1ccc(OCC(=O)NS(=O)(=O)Cc2ccccc2)cc1,2.07
22,CCNC(=O)CN(CC)C(=O)c1cccc(Nc2cnn(C)c2)c1,7.68

row,SMILES,cytotoxicity at 10 µM [%]
1,COc1ccncc1NCc1ccsc1,19
2,Cc1nc(COC(=O)c2cccc3c2OCCO3)no1,5.55
3,Cc1cccc(CN(Cc2ccccn2)Cc2ncc(C(C)(C)C)o2)c1,3.49
4,CCc1ccc(CCC(=O)N2CCC(=O)Nc3cccnc32)cc1,-46.7
5,CC(C)c1ccc(/C=C/CC(=O)NC2CCS(=O)(=O)CC2)cc1,5.5
6,CN1CCOC(CNCCOc2ccc(C#N)cc2)C1 (stereo not given),9.34
7,Cc1ccccc1CC(C)(C)NC(=O)CCOc1cccc(C(N)=O)c1,-4.07
8,CCS(=O)(=O)Cc1nc(-c2cnn3c(C)cc(C)nc23)no1,-4.79
9,NC(=O)C1CN(c2ccc(Br)cn2)CCO1 (stereo not given),0.105
10,O=C(NCCN1CCOCC1)C(OC1CCCC1)c1ccccc1 (stereo not given),-2.99
11,CCOC(=O)C1CCN(C(=O)CN2CCCC2c2ccccc2C)CC1 (stereo not given),7.97
12,CN(C(=O)CCC(F)(F)F)c1cccc2ncccc12,1.9
13,CC(NC(=O)CSCC(N)=O)c1ccccc1Oc1ccccc1 (stereo not given),4.84
14,Cc1nc(N2CCC3(CCOC3)C2)c2cc[nH]c2n1 (stereo not given),-2.95
15,Cc1ccc(C(CNCc2ccc(C#N)cc2)N2CCOCC2)s1 (stereo not given),15.3
16,COCc1nc2cc(NCc3scnc3C)ccc2o1,18.6
17,Cc1cc(C(=O)Nc2ccc3oc(=O)n(CCN(C)C)c3c2)c(C)o1,-2.22
18,Cc1nn(C)c(C)c1C1CCCN1c1ncnc2sccc12 (stereo not given),44.1
19,CC(C)CC(=O)NCc1cccc(OCCN(C)C2CCOCC2)c1,11.5
20,NC(=O)C1CCN(Cc2cc3c(cc2Br)OCCO3)C1 (stereo not given),0.641
21,CCc1nc(C2CCCN2Cc2nc(C(C)(C)C)no2)no1 (stereo not given),12.9
22,Cc1c(C(C)NC(=O)N2CCN(C3CCCC3)CC2)cnn1C (stereo not given),3.02

row,SMILES,cytotoxicity at 10 µM [%]
1,N#CCSCCCN1CCN(C(=O)c2ccccc2F)CC1,-147
2,Cc1noc(-c2ccnc(N3CCC(CN4CCOCC4)CC3)c2)n1,-2.11
3,Cc1ccc(OCC(O)COC2CCOCC2)c(Cl)c1 (stereo not given),-5.27
4,CCN(CC)S(=O)(=O)N(C)Cc1ccncc1,0.52
5,Cc1ncsc1CNC(=O)NCC1(c2ccc3c(c2)OCO3)CC1,14.3
6,CC(=O)N1CCCC(C(=O)N2CCN(Cc3cc(C)on3)CC2)C1 (stereo not given),-52.2
7,Cc1ccc2cc(C(=O)N3CCN(C(=O)N(C)C)CC3)ccc2n1,-52.1
8,O=C(CN1CCCCC1Cn1cncn1)NC1CCN(C2CC2)CC1 (stereo not given),-19.3
9,Cc1ccc(C(=O)NC2CCN(Cc3noc(CC(C)C)n3)CC2)s1,-15.2
10,CN(C)Cc1cncc2c1CCN(CC(=O)N(C)C)C2,-99.4
11,CC(C)Nc1nc(-c2ccccc2)nc2c1CCN(C(=O)CC#N)CC2,-104
12,O=C(N[C@@H]1CN(Cc2ccoc2)C[C@@H]2CCCO[C@@H]21)C1CCC1,-95.8
13,Cc1cccc(C(=O)N2CCC3(CC2)CC(c2cnn(C)c2)CO3)c1 (stereo not given),-78.7
14,CNC(=O)N1CCc2nc(C(=O)NCc3cccc(OC)c3)sc2CC1,-84.2
15,Cn1cccc1C(=O)N1CCC2(CC1)CN(c1ccsc1)C(=O)CO2,-76.9
16,COc1cc(N2C[C@@H]3COC[C@]3(COc3ccc(C#N)cn3)C2)ncn1,32.2
17,Cc1cccn2c(CC(=O)N3CCC(CCn4cccn4)CC3)cnc12,-53.1
18,CC(C)c1nnsc1CN1CCc2[nH]nc(-c3ccc(F)c(F)c3)c2C1,25.9
19,O=S(=O)(NCc1ccccc1)N1CCCN(c2ccncc2)CC1,-11
20,Cc1cnc(N2CCCC(c3ccccc3)C2)nc1-c1ccnn1C (stereo not given),-1.18
21,COC(=O)c1cc(CN2CCN(c3ncccc3C)CC2)ccc1O,-0.503
22,CN(Cc1ccc(-n2cccn2)cc1)C[C@@H]1CCCN2CCCC[C@H]12,0.537

row,SMILES,cytotoxicity at 10 µM [%]
1,CCc1ccc(C(=O)N2CCC3(CCC(=O)N(CCN(C)C)C3)CC2)[nH]1,5.96
2,Cc1ccc2nc(CN(C)Cc3n[nH]c4c3CCCCC4)[nH]c2c1C,17.1
3,COc1ccc2c(c1)OCC(CNc1cc(N)nc(SC)n1)C2 (stereo not given),34.4
4,COc1cccc(OC2CN(C(=O)CCn3cnc4ccccc43)C2)c1,3.67
5,Cc1nc(CC(=O)NCc2csc(N3CCCC3)n2)cs1,-5.26
6,COc1ccnc(CN(C)C(=O)CSc2nnc(N)s2)c1,3.94
7,COc1ccc(C(=O)C2CCCN(CCc3ccccc3)C2)c(OC)c1 (stereo not given),7.8
8,Cc1ccsc1CN1CCC(n2cc(C(O)c3ccccc3)nn2)CC1 (stereo not given),8.69
9,Cc1nn(CCO)cc1CN1CCCC1c1nc2c(C)cccc2[nH]1 (stereo not given),3.83
10,c1ccc(C(Cn2cnnc2)N2CCOCC2)nc1 (stereo not given),0.997
11,COc1ccc(Cl)cc1-n1nc(C2CCCC2)nc1Cn1cnnn1,-15.5
12,CSc1cccc(CN(C)C(=O)Nc2nc(C)n(C)n2)c1,2.78
13,COc1cccc(Cn2ncnc2CCC(C)N2CCN(C)CC2)c1 (stereo not given),-4.05
14,CCN1CCC(CC(=O)NCc2nc(C)cc(C)n2)CC1,-8.75
15,c1ccc(C(CC2CN(Cc3c[nH]cn3)CCO2)c2ccccc2)cc1 (stereo not given),-5.54
16,CN1CCN(Cc2n[nH]c(=O)n2CC2CCCCC2)CC1,-47.9
17,c1ccc(C2CN(C3CC3)CC3(CCN(Cc4cscn4)CC3)C2)cc1 (stereo not given),5.58
18,CNc1ccc(C(=O)N(C)Cc2ccc3ccccc3n2)cn1,1.5
19,C[C@@H]1CN(CC(C)(C)N2CCCCC2)CC[C@@]1(O)C1CC1,-4.6
20,COc1ccccc1N1CC(NC(=O)c2cc(C(C)C)nn2C)CC1=O (stereo not given),52.4
21,CN(c1ccc(C(=O)NCCCN2CCCCC2)c(Cl)c1)S(C)(=O)=O,-0.313
22,COc1cccc(CC(=O)N2CCC3(CC2)OCCCC3O)c1OC (stereo not given),-5.7

row,SMILES,cytotoxicity at 10 µM [%]
1,O=C1CC(c2ccc(F)cc2)c2cnn(C3CCCC3)c2N1 (stereo not given),3.82
2,CC(=O)c1ccn(CC(=O)Nc2nn(CC3CC3)c3ccccc23)n1,9.34
3,CSCCC1c2nc[nH]c2CCN1Cc1cc(Cl)ccc1O (stereo not given),23.3
4,CCn1ccnc1CN1CCC(CCC(=O)Nc2ccccc2Cl)CC1,-26.5
5,COc1ccc(CCN2CCCC(CN(C)Cc3ccc(C)o3)C2)cc1 (stereo not given),-14.5
6,Cc1cnn(CC2CN(Cc3cccc(OC(C)C)c3)CCO2)c1 (stereo not given),-4.83
7,CN(C)c1cc(CNC(=O)Nc2ccc(N3CCCC3)nc2)ccn1,-0.338
8,Cc1ccc(C(=O)N2CCC(Oc3ccc(C)c(C)c3)CC2)c(=O)[nH]1,12.9
9,Cc1csc(N2CCCN(C(=O)Cc3ccc(C)s3)CC2)n1,-12
10,CC(C(=O)Nc1cccc(N2CCCCC2)c1)n1cncn1 (stereo not given),-7.3
11,CN(C)c1cc(CNC(=O)c2cn(-c3ccc(F)cc3)nn2)ccn1,11.5
12,CC(C)(C)C(O)CN1CCN(C(=O)c2cccc3[nH]ncc23)CC1 (stereo not given),5.93
13,CC1N(C)C(=O)COC12CCN(Cc1nccs1)CC2 (stereo not given),-124
14,Cc1cccc(C(=O)N2CC[C@]3(C[C@H](OCc4ccccn4)CO3)C2)c1,-70.9
15,Cc1cc(CN2C[C@@H]3COC[C@]3(CNC(=O)N3CCCC3)C2)no1,-77.5
16,c1ccc2c(c1)C(NC1CCCC1)CC21CCNCC1 (stereo not given),-120
17,CC(C)NC(=O)N1CCN(CC2CC2)CC2(CNC(=O)C2)C1 (stereo not given),2.52
18,CC(C)CN1C(=O)C2(CCN(CC3CCOCC3)C2)c2ccccc21 (stereo not given),-71.2
19,COCCN1CCc2cc(C(=O)NC(C)C)c(NCC3CC3)nc2CC1,3.22
20,Cc1cccc(CN2C(=O)CC[C@@H]3[C@H]2CCN3Cc2ccc(F)cc2)n1,-72.1
21,O=C(N1CCCC1)N1CCC2(CCCN(CCOc3ccccc3)C2)C1 (stereo not given),11.3
22,CN(Cc1cccnc1)C1CC2(CCN(Cc3cccnc3)CC2)C1,-87.2
